Laboratory results taken from ChEMBL document CHEMBL4689842, “EUbOPEN Chemogenomics Library wave 1” (2021).

Tested on: HEK-293T
Experiment: Multiplex assay against HEK293T;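 as to Population Tubulin-Different-Phenotype (%): share of the cells with healthy nuclei that show this phenotype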
Assay type: toxicity, cell-based
Conditions: human
Summary of the method: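 Four dyes were applied at seeding to live cells: Hoechst33342, BioTracker Green Microtubule Cytoskeleton Dye, MitoTracker Red and Annexin V Alexa Fluor 680. Imaging after compound addition used a CQ1 microscope at 37°C and 5% CO2. CellPathfinder machine-learning gating then sorted cells into Hoechst high-intensity objects or normal cells, normal cells into healthy, pyknosed or fragmented nuclei, and pyknosed cells into mitotic or apoptotic, with tubulin, mitochondrial-mass and membrane-permeability phenotypes given as per cents of healthy-nucleus cells.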

[1] = 12 h, 1 µM, compound concentration 1 uM, replicate 1
[2] = 12 h, 1 µM, compound concentration 1 uM, replicate 2
[3] = 12 h, 10 µM, compound concentration 10 uM, replicate 1
[4] = 12 h, 10 µM, compound concentration 10 uM, replicate 2
[5] = 24 h, 1 µM, compound concentration 1 uM, replicate 1
[6] = 24 h, 1 µM, compound concentration 1 uM, replicate 2
[7] = 24 h, 10 µM, compound concentration 10 uM, replicate 1
[8] = 24 h, 10 µM, compound concentration 10 uM, replicate 2

CCN1CCN(c2ccc(Nc3cc(N(C)C(=O)Nc4c(Cl)c(OC)cc(OC)c4Cl)ncn3)cc2)CC1 [INFIGRATINIB]
Population Apoptotic (%) [1]: 26% | Population Fragmented Nuclei (%) [1]: 18% | Population Healthy Nuclei (%) [1]: 37% | Population Hoechst High Intensity Objects (%) [1]: 19% | Population Membrane Permeable-Phenotype (%) [1]: 18% | Population Mitochondria Different-Phenotype (%) [1]: 14% | Population Mitotic Cells (%) [1]: 73% | Population Normal (%) [1]: 80% | Population Pyknosed Nuclei (%) [1]: 44% | Population Tubulin-Different-Phenotype (%) [1]: 52% | Total Cell Count [1]: 470 | Population Apoptotic (%) [2]: 14% | Population Fragmented Nuclei (%) [2]: 4% | Population Healthy Nuclei (%) [2]: 84% | Population Hoechst High Intensity Objects (%) [2]: 3% | Population Membrane Permeable-Phenotype (%) [2]: 6% | Population Mitochondria Different-Phenotype (%) [2]: 27% | Population Mitotic Cells (%) [2]: 85% | Population Normal (%) [2]: 96% | Population Pyknosed Nuclei (%) [2]: 11% | Population Tubulin-Different-Phenotype (%) [2]: 81% | Total Cell Count [2]: 1084 | Population Apoptotic (%) [3]: 18% | Population Fragmented Nuclei (%) [3]: 19% | Population Healthy Nuclei (%) [3]: 56% | Population Hoechst High Intensity Objects (%) [3]: 14% | Population Membrane Permeable-Phenotype (%) [3]: 7% | Population Mitochondria Different-Phenotype (%) [3]: 10% | Population Mitotic Cells (%) [3]: 81% | Population Normal (%) [3]: 85% | Population Pyknosed Nuclei (%) [3]: 23% | Population Tubulin-Different-Phenotype (%) [3]: 13% | Total Cell Count [3]: 527 | Population Apoptotic (%) [4]: 9% | Population Fragmented Nuclei (%) [4]: 7% | Population Healthy Nuclei (%) [4]: 87% | Population Hoechst High Intensity Objects (%) [4]: 2% | Population Membrane Permeable-Phenotype (%) [4]: 5% | Population Mitochondria Different-Phenotype (%) [4]: 11% | Population Mitotic Cells (%) [4]: 90% | Population Normal (%) [4]: 97% | Population Pyknosed Nuclei (%) [4]: 5% | Population Tubulin-Different-Phenotype (%) [4]: 24% | Total Cell Count [4]: 1732 | Population Apoptotic (%) [5]: 37% | Population Fragmented Nuclei (%) [5]: 16% | Population Healthy Nuclei (%) [5]: 60% | Population Hoechst High Intensity Objects (%) [5]: 19% | Population Membrane Permeable-Phenotype (%) [5]: 10% | Population Mitochondria Different-Phenotype (%) [5]: 31% | Population Mitotic Cells (%) [5]: 62% | Population Normal (%) [5]: 80% | Population Pyknosed Nuclei (%) [5]: 23% | Population Tubulin-Different-Phenotype (%) [5]: 78% | Total Cell Count [5]: 436 | Population Apoptotic (%) [6]: 6% | Population Fragmented Nuclei (%) [6]: 7% | Population Healthy Nuclei (%) [6]: 82% | Population Hoechst High Intensity Objects (%) [6]: 5% | Population Membrane Permeable-Phenotype (%) [6]: 9% | Population Mitochondria Different-Phenotype (%) [6]: 20% | Population Mitotic Cells (%) [6]: 93% | Population Normal (%) [6]: 94% | Population Pyknosed Nuclei (%) [6]: 9% | Population Tubulin-Different-Phenotype (%) [6]: 87% | Total Cell Count [6]: 1343 | Population Apoptotic (%) [7]: 19% | Population Fragmented Nuclei (%) [7]: 13% | Population Healthy Nuclei (%) [7]: 76% | Population Hoechst High Intensity Objects (%) [7]: 10% | Population Membrane Permeable-Phenotype (%) [7]: 15% | Population Mitochondria Different-Phenotype (%) [7]: 4% | Population Mitotic Cells (%) [7]: 80% | Population Normal (%) [7]: 89% | Population Pyknosed Nuclei (%) [7]: 9% | Population Tubulin-Different-Phenotype (%) [7]: 24% | Total Cell Count [7]: 608 | Population Apoptotic (%) [8]: 10% | Population Fragmented Nuclei (%) [8]: 23% | Population Healthy Nuclei (%) [8]: 74% | Population Hoechst High Intensity Objects (%) [8]: 4% | Population Membrane Permeable-Phenotype (%) [8]: 11% | Population Mitochondria Different-Phenotype (%) [8]: 2% | Population Mitotic Cells (%) [8]: 90% | Population Normal (%) [8]: 95% | Population Pyknosed Nuclei (%) [8]: 2% | Population Tubulin-Different-Phenotype (%) [8]: 26% | Total Cell Count [8]: 3002
